Test results published in ChEMBL document CHEMBL1131232, “New azole antifungals. 3. Synthesis and antifungal activity of 3-substituted-4(3H)-quinazolinones” (J Med Chem, 1998).
≈ marks a conversion by molar mass, not a printed value.

Experiments:
Type in all cases: functional
[1] = In vitro antifungal activity against 6 filamentous fungi
In short: (§1)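 Agar dilution on Kimmig's agar with 0.5% glycerol, using ATCC strains or clinical isolates. Drug stocks were 800 μg/mL in 50% ethanol, tested as 2-fold dilutions from 80 to 0.03 μg/mL. Inocula were 10⁵ cfu/mL. […] Geometric means took >80 as 160 and ≤0.03 as 0.03.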

[2] = In vitro for antifungal activity against 10 yeasts; in short: as §1
Candida albicans [3] = assay: In vivo antifungal activity against murine candidosis model after peroral administration with 1 mg/kg at various time intervals. (percent protection for 100% mortality with fluconazole-treated group.); settings: route oral
In short: (§2)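 Groups of 10 male mice were infected iv with 0.2 mL of C. albicans at 2 to 8×10^7 cfu/mL. Drug was given orally as a suspension in 1% Tween + 0.2% carboxymethylcellulose at 1, 4 and 24 h post-infection; controls got vehicle only. Survival was scored on days 3, 5, 7 and 9. Read-out was % survival on the day all untreated controls died, or on the day all mice given fluconazole at the same dose died.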

Candida albicans [4] = assay: In vivo antifungal activity against murine candidosis model after peroral administration with 1 mg/kg at various time intervals. (percent protection for 100% mortality with untreated group); settings: route oral; in short: as §2
Candida albicans [5] = assay: In vivo antifungal activity against murine candidosis model after peroral administration with 0.5 mg/kg at various time intervals. (percent protection for 100% mortality with fluconazole-treated group.); settings: route oral; in short: as §2
Candida albicans [6] = assay: In vivo antifungal activity against murine candidosis model after peroral administration with 0.5 mg/kg at various time intervals. (percent protection for 100% mortality with untreated group); settings: route oral; in short: as §2

## C[C@@H](n1cnc2cc(N3CCOC3=O)ccc2c1=O)[C@](O)(Cn1cncn1)c1ccc(F)cc1F
[1]; read-out: MIC
  MIC: 80 µg/mL (≈ 166 µM)
[2]; read-out: MIC
  MIC: 8.7 µg/mL (≈ 18 µM)

## CC[C@H]([C@H](C)O)n1ncn(-c2ccc(N3CCN(c4ccc5c(=O)n([C@H](C)[C@](O)(Cn6cncn6)c6ccc(F)cc6F)cnc5c4)CC3)cc2)c1=O
[1]; read-out: MIC
  MIC: > 80 µg/mL
[2]; read-out: MIC
  MIC: 32 µg/mL (≈ 44 µM)

## C[C@@H](n1cnc2cc(C#N)ccc2c1=O)[C@](O)(Cn1cncn1)c1ccc(F)cc1F
[1]; read-out: MIC
  MIC: 3.5 µg/mL (≈ 8.29 µM)
Candida albicans [3]
  Protection: 0%
Candida albicans [4]
  Protection: 10%
[2]; read-out: MIC
  MIC: 0.8 µg/mL (≈ 1.89 µM)

## C[C@@H](n1cnc2c(Br)cc(Br)cc2c1=O)[C@](O)(Cn1cncn1)c1ccc(F)cc1F
[1]; read-out: MIC
  MIC: > 80 µg/mL
Candida albicans [3]
  Protection: 0%
Candida albicans [4]
  Protection: 10%
[2]; read-out: MIC
  MIC: 2.6 µg/mL (≈ 4.68 µM)

## Cc1ccc2ncn([C@H](C)[C@](O)(Cn3cncn3)c3ccc(F)cc3F)c(=O)c2c1
[1]; read-out: MIC
  MIC: 45 µg/mL (≈ 109 µM)
Candida albicans [3]
  Protection: 0%
Candida albicans [4]
  Protection: 40%
[2]; read-out: MIC
  MIC: 1.4 µg/mL (≈ 3.4 µM)

## C[C@@H](n1cnc2cc(S(=O)(=O)c3ccccc3)ccc2c1=O)[C@](O)(Cn1cncn1)c1ccc(F)cc1F
[1]; read-out: MIC
  MIC: 8.7 µg/mL (≈ 16.2 µM)
Candida albicans [5]
  Protection: 0%
Candida albicans [6]
  Protection: 0%
[2]; read-out: MIC
  MIC: 1.2 µg/mL (≈ 2.23 µM)

## C[C@@H](n1cnc2cc(-n3cncn3)ccc2c1=O)[C@](O)(Cn1cncn1)c1ccc(F)cc1F
[1]; read-out: MIC
  MIC: 80 µg/mL (≈ 172 µM)
Candida albicans [5]
  Protection: <50%
Candida albicans [6]
  Protection: 70%
[2]; read-out: MIC
  MIC: 6.6 µg/mL (≈ 14.2 µM)

## C[C@@H](n1cnc2cc(F)c(F)cc2c1=O)[C@](O)(Cn1cncn1)c1ccc(F)cc1F
[1]; read-out: MIC
  MIC: 70 µg/mL (≈ 162 µM)
Candida albicans [3]
  Protection: 0%
Candida albicans [4]
  Protection: 10%
[2]; read-out: MIC
  MIC: 1.7 µg/mL (≈ 3.92 µM)

## Cc1nc2cc(Cl)ccc2c(=O)n1[C@H](C)[C@](O)(Cn1cncn1)c1ccc(F)cc1F
[1]; read-out: MIC
  MIC: 36 µg/mL (≈ 80.7 µM)
[2]; read-out: MIC
  MIC: 6.6 µg/mL (≈ 14.8 µM)

## C[C@@H](n1cnc2cc(N3CCN(c4ccc(Cl)cc4)CC3)ccc2c1=O)[C@](O)(Cn1cncn1)c1ccc(F)cc1F
[1]; read-out: MIC
  MIC: 2.8 µg/mL (≈ 4.73 µM)
Candida albicans [5]
  Protection: 0%
Candida albicans [6]
  Protection: 60%
[2]; read-out: MIC
  MIC: 0.2 µg/mL (≈ 0.338 µM)

## C[C@@H](n1cnc2cc(OCC(F)(F)C(F)F)ccc2c1=O)[C@](O)(Cn1cncn1)c1ccc(F)cc1F
[1]; read-out: MIC
  MIC: 18 µg/mL (≈ 34.1 µM)
Candida albicans [5]
  Protection: 100%
Candida albicans [6]
  Protection: 100%
[2]; read-out: MIC
  MIC: 0.4 µg/mL (≈ 0.758 µM)

## C[C@@H](n1cnc2cc(NCc3ccccc3)ccc2c1=O)[C@](O)(Cn1cncn1)c1ccc(F)cc1F
[1]; read-out: MIC
  MIC: 11 µg/mL (≈ 21.9 µM)
Candida albicans [5]
  Protection: 0%
Candida albicans [6]
  Protection: 40%
[2]; read-out: MIC
  MIC: 1.2 µg/mL (≈ 2.39 µM)

## Cc1cccc2ncn([C@H](C)[C@](O)(Cn3cncn3)c3ccc(F)cc3F)c(=O)c12
[1]; read-out: MIC
  MIC: 40 µg/mL (≈ 97.2 µM)
Candida albicans [3]
  Protection: 0%
Candida albicans [4]
  Protection: 0%
[2]; read-out: MIC
  MIC: 2.6 µg/mL (≈ 6.32 µM)

## C[C@@H](n1cnc2cc(S(C)(=O)=O)ccc2c1=O)[C@](O)(Cn1cncn1)c1ccc(F)cc1F
[1]; read-out: MIC
  MIC: > 80 µg/mL
Candida albicans [5]
  Protection: 80%
Candida albicans [6]
  Protection: 100%
[2]; read-out: MIC
  MIC: 11 µg/mL (≈ 23.1 µM)

## CSc1ccc2c(=O)n([C@H](C)[C@](O)(Cn3cncn3)c3ccc(F)cc3F)cnc2c1
[1]; read-out: MIC
  MIC: 3.8 µg/mL (≈ 8.57 µM)
Candida albicans [5]
  Protection: 40%
Candida albicans [6]
  Protection: 100%
[2]; read-out: MIC
  MIC: 0.5 µg/mL (≈ 1.13 µM)

## C[C@@H](n1cnc2cc(OCC(F)F)ccc2c1=O)[C@](O)(Cn1cncn1)c1ccc(F)cc1F
[1]; read-out: MIC
  MIC: 25 µg/mL (≈ 52.4 µM)
Candida albicans [5]
  Protection: 0%
Candida albicans [6]
  Protection: 100%
[2]; read-out: MIC
  MIC: 1.4 µg/mL (≈ 2.93 µM)

## C[C@@H](n1cnc2cccc(F)c2c1=O)[C@](O)(Cn1cncn1)c1ccc(F)cc1F
[1]; read-out: MIC
  MIC: 57 µg/mL (≈ 137 µM)
Candida albicans [3]
  Protection: 0%
Candida albicans [4]
  Protection: 0%
[2]; read-out: MIC
  MIC: 4.3 µg/mL (≈ 10.4 µM)

## C[C@@H](n1cnc2cc(N)c(F)cc2c1=O)[C@](O)(Cn1cncn1)c1ccc(F)cc1F
[1]; read-out: MIC
  MIC: 50 µg/mL (≈ 116 µM)
[2]; read-out: MIC
  MIC: 8.7 µg/mL (≈ 20.2 µM)

## C[C@@H](n1cnc2cc(C(N)=O)ccc2c1=O)[C@](O)(Cn1cncn1)c1ccc(F)cc1F
[1]; read-out: MIC
  MIC: > 80 µg/mL
[2]; read-out: MIC
  MIC: 25 µg/mL (≈ 56.8 µM)

## C[C@@H](n1cnc2c(Cl)cc(Cl)cc2c1=O)[C@](O)(Cn1cncn1)c1ccc(F)cc1F
[1]; read-out: MIC
  MIC: > 80 µg/mL
Candida albicans [3]
  Protection: 0%
Candida albicans [4]
  Protection: 100%
[2]; read-out: MIC
  MIC: 1.7 µg/mL (≈ 3.65 µM)

## C[C@@H](n1cnc2cc(-n3ncnn3)ccc2c1=O)[C@](O)(Cn1cncn1)c1ccc(F)cc1F
[1]; read-out: MIC
  MIC: 57 µg/mL (≈ 122 µM)
[2]; read-out: MIC
  MIC: 1.5 µg/mL (≈ 3.22 µM)

## C[C@@H](n1cnc2cccc(Cl)c2c1=O)[C@](O)(Cn1cncn1)c1ccc(F)cc1F
[1]; read-out: MIC
  MIC: 71 µg/mL (≈ 164 µM)
Candida albicans [3]
  Protection: 0%
Candida albicans [4]
  Protection: 0%
[2]; read-out: MIC
  MIC: 3.1 µg/mL (≈ 7.18 µM)

## Cc1cccc2c(=O)n([C@H](C)[C@](O)(Cn3cncn3)c3ccc(F)cc3F)cnc12
[1]; read-out: MIC
  MIC: 80 µg/mL (≈ 194 µM)
Candida albicans [3]
  Protection: 0%
Candida albicans [4]
  Protection: 10%
[2]; read-out: MIC
  MIC: 2.3 µg/mL (≈ 5.59 µM)

## C[C@@H](n1cnc2cc(C(=N)NS(N)(=O)=O)ccc2c1=O)[C@](O)(Cn1cncn1)c1ccc(F)cc1F
[1]; read-out: MIC
  MIC: > 80 µg/mL
Candida albicans [5]
  Protection: 0%
Candida albicans [6]
  Protection: 0%
[2]; read-out: MIC
  MIC: 40 µg/mL (≈ 77.1 µM)

## C[C@@H](n1cnc2cc(N3CCN(C)CC3)ccc2c1=O)[C@](O)(Cn1cncn1)c1ccc(F)cc1F
[1]; read-out: MIC
  MIC: > 80 µg/mL
Candida albicans [5]
  Protection: 0%
Candida albicans [6]
  Protection: 20%
[2]; read-out: MIC
  MIC: 19 µg/mL (≈ 38.3 µM)

## C[C@@H](n1cnc2cc(NC(=O)C(F)(F)F)c(F)cc2c1=O)[C@](O)(Cn1cncn1)c1ccc(F)cc1F
[1]; read-out: MIC
  MIC: 80 µg/mL (≈ 152 µM)
[2]; read-out: MIC
  MIC: 8.1 µg/mL (≈ 15.4 µM)

## C[C@@H](n1cnc2cc(OCC(F)(F)F)ccc2c1=O)[C@](O)(Cn1cncn1)c1ccc(F)cc1F
[1]; read-out: MIC
  MIC: 15 µg/mL (≈ 30.3 µM)
Candida albicans [5]
  Protection: 100%
Candida albicans [6]
  Protection: 100%
[2]; read-out: MIC
  MIC: 1 µg/mL (≈ 2.02 µM)

## C[C@@H](n1cnc2cc(Cl)ccc2c1=O)[C@](O)(Cn1cncn1)c1ccc(F)cc1F (stereo in doubt; 75) [ALBACONAZOLE]
[1]
  MIC: 33 µg/mL (≈ 76.4 µM)
[2]
  MIC: 1 µg/mL (≈ 2.32 µM)

## C[C@@H](n1cnc2ccccc2c1=O)[C@](O)(Cn1cncn1)c1ccc(F)cc1F
[1]; read-out: MIC
  MIC: 8.9 µg/mL (≈ 22.4 µM)
Candida albicans [3]
  Protection: 0%
Candida albicans [4]
  Protection: 10%
[2]; read-out: MIC
  MIC: 1.2 µg/mL (≈ 3.02 µM)

## C[C@@H](n1cnc2ccc(F)cc2c1=O)[C@](O)(Cn1cncn1)c1ccc(F)cc1F
[1]; read-out: MIC
  MIC: > 80 µg/mL
Candida albicans [3]
  Protection: 0%
Candida albicans [4]
  Protection: 0%
[2]; read-out: MIC
  MIC: 2.4 µg/mL (≈ 5.78 µM)

## Cc1cc(Br)c2ncn([C@H](C)[C@](O)(Cn3cncn3)c3ccc(F)cc3F)c(=O)c2c1
[1]; read-out: MIC
  MIC: > 80 µg/mL
Candida albicans [3]
  Protection: 0%
Candida albicans [4]
  Protection: 0%
[2]; read-out: MIC
  MIC: 2.1 µg/mL (≈ 4.28 µM)

## C[C@@H](n1cnc2cc3ccccc3cc2c1=O)[C@](O)(Cn1cncn1)c1ccc(F)cc1F
[1]; read-out: MIC
  MIC: 45 µg/mL (≈ 101 µM)
Candida albicans [3]
  Protection: 0%
Candida albicans [4]
  Protection: 30%
[2]; read-out: MIC
  MIC: 0.4 µg/mL (≈ 0.894 µM)

## C[C@@H](n1cnc2ccc(Cl)cc2c1=O)[C@](O)(Cn1cncn1)c1ccc(F)cc1F
[1]; read-out: MIC
  MIC: 50 µg/mL (≈ 116 µM)
Candida albicans [3]
  Protection: 0%
Candida albicans [4]
  Protection: 40%
[2]; read-out: MIC
  MIC: 1 µg/mL (≈ 2.32 µM)

## C[C@@H](n1cnc2cc(N(C)C)c(F)cc2c1=O)[C@](O)(Cn1cncn1)c1ccc(F)cc1F
[1]; read-out: MIC
  MIC: 22 µg/mL (≈ 48 µM)
Candida albicans [3]
  Protection: 0%
Candida albicans [4]
  Protection: 0%
[2]; read-out: MIC
  MIC: 1.4 µg/mL (≈ 3.05 µM)

## C[C@@H](n1cnc2cc(NN)ccc2c1=O)[C@](O)(Cn1cncn1)c1ccc(F)cc1F
[1]; read-out: MIC
  MIC: > 80 µg/mL
[2]; read-out: MIC
  MIC: 15 µg/mL (≈ 35.1 µM)

## C[C@@H](n1cnc2ccc(Br)cc2c1=O)[C@](O)(Cn1cncn1)c1ccc(F)cc1F
[1]; read-out: MIC
  MIC: 45 µg/mL (≈ 94.5 µM)
Candida albicans [3]
  Protection: 0%
Candida albicans [4]
  Protection: 100%
[2]; read-out: MIC
  MIC: 1.6 µg/mL (≈ 3.36 µM)

## C[C@@H](n1cnc2cc(N3CCN(c4ccc([N+](=O)[O-])cc4)CC3)ccc2c1=O)[C@](O)(Cn1cncn1)c1ccc(F)cc1F
[1]; read-out: MIC
  MIC: > 80 µg/mL
[2]; read-out: MIC
  MIC: 7.9 µg/mL (≈ 13.1 µM)

## Cc1cc(C)c2ncn([C@H](C)[C@](O)(Cn3cncn3)c3ccc(F)cc3F)c(=O)c2c1
[1]; read-out: MIC
  MIC: > 80 µg/mL
Candida albicans [3]
  Protection: 0%
Candida albicans [4]
  Protection: 0%
[2]; read-out: MIC
  MIC: 3.8 µg/mL (≈ 8.93 µM)
